An excerpt weighted towards active compounds, which were near 1.9% of everything screened.
FXN GAA850 act: frataxin GAA850 promoter activation | HEK293 lucGAA850 FXN promoter luciferase reporter, 24 h; percent of 10 µM SAHA response | activation, % at 6 µM | 360,000 tested, 0.56% active | AID 540364;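 active = activation above the average of all compounds screened plus 3 SD, cutoff fixed separately per campaign, cut at about 7.5% in these data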
Calb FLC: C. albicans growth modulation with fluconazole | C. albicans CaCi-2 + fluconazole, Alamar Blue growth, 48 h | AID 1979 | 300,000 tested, 0.57% active | growth inhibition, % (no concentration beside the values);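 active = growth inhibition above about 58% in most replicates, limit read from the data, passing the limit was not always enough; inconclusive = exactly half the replicates above a set limit; inactive = most replicates below a set limit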;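 also: all wells also contain fluconazole at 8 µg/ml as a sub-toxic cotreatment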
procasp7 counter: counter-screen: procaspase-7 (human) activation; P55210; recombinant procaspase-7, Ac-DEVD-pNA absorbance 405 nm; D23A/D198A/D206A triple mutant, cannot self-cleave; scale: DMSO 0, 5 µM enzyme 100; activation, % at 8.5 µM; 330,000 tested, 0.093% active;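 active = percent activation above the screen-wide mean plus 3 SD, cut at about 25% in these data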
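System: Uncleavable procaspase-7 mutant enzyme; Amount: 2 µM procaspase-7 mutant as dispensed; Schedule: 1 h compound preincubation, 2 h substrate cleavage, 25 °C; Measured by: 405 nm absorbance of p-nitroaniline; Evaluation: percent activation from buffer-corrected 0–120 min absorbance change; Control set: low DMSO alone, high DMSO plus 5 µM PC-7.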
Neddyl block: cullin neddylation inhibition; P61081+Q13564; TR-FRET cullin neddylation, biochemical; inhibition, % at 25 µM; 360,000 tested, 0.58% active; AID 651699; in the data active = inhibition above about 36%
Target sequence (P61081 whole entry, looked up): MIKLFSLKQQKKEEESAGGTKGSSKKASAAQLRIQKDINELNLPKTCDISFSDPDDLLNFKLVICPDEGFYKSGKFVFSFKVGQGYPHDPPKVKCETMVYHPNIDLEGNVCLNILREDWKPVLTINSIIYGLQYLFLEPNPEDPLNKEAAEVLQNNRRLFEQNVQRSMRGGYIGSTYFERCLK
Target sequence (Q13564 whole entry, looked up): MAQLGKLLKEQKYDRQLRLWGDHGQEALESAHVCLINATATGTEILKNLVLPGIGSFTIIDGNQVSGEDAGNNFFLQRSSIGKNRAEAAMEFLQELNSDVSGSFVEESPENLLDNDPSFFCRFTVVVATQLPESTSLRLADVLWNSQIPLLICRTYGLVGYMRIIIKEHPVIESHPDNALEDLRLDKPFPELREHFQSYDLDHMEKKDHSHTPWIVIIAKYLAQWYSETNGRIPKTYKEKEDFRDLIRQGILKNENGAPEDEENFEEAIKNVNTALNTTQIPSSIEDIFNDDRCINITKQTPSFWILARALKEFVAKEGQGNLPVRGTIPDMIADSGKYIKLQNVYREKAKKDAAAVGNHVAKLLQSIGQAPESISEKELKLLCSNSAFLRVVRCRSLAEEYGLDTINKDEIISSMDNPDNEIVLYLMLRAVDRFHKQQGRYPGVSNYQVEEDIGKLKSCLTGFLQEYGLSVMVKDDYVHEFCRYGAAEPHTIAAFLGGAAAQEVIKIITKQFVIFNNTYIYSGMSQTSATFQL
HIF act: HIF pathway transcriptional activation | U2OS HRE-luciferase reporter, luminescence; normalized: DMSO 0%, desferrioxamine 100% | activation, % at 7.5 µM (by protocol) | 300,000 tested, 0.32% active;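 active = mean activation of at least 10% of the iron chelator positive control signal, with at least half of replicates also reaching 10%; inconclusive = mean and replicate majority disagree about reaching 10%; inactive = mean and most replicates under 10%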
procasp3 activ: activates human procaspase-3. 330,000 tested, 0.11% active. recombinant procaspase-3 D3A, Ac-DEVD-pNA absorbance 405 nm. activation, % at 8.5 µM. AID 463141;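 active = activation above the mean of all tested compounds plus 3 SD, cut at about 21% in these data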
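System: Procaspase-3 D3A mutant. Medium: Zinc-free 300 mM NaCl, 50 mM HEPES, 0.01% Triton X-100. Schedule: 1 h preincubation plus 2 h reaction at 25 °C. Measured by: 405 nm absorbance of p-nitroaniline, reads at 0 and 120 min. Read-out: percent activation relative to control range.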
Of the large screens only hits and unclear results are named; the others gave an inactive call.

O=Cc1cc(N=Nc2ccccc2Cl)ccc1O	Calb FLC 86, HIF act 17
O=S1(=O)C=C[C@H](COCc2ccccc2)N1	none (no result: FXN GAA850 act, Calb FLC, procasp7 counter, HIF act, procasp3 activ)
CCN(CC)C(=O)C1=C(C)N(Cc2ccc(F)cc2)C(=O)C(CC(=O)NCc2ccco2)C1 (stereo not drawn)	none (no result: Calb FLC, procasp7 counter, HIF act, procasp3 activ)
CCCSc1nc2cc(S(=O)(=O)N3CCOCC3)ccc2n1CC	none
CC1(C(=O)NS(=O)(=O)c2cccc(F)c2)CCN1C(=O)Cc1cccc2ccccc12 (stereo not drawn)	none (no result: Calb FLC, procasp7 counter, HIF act, procasp3 activ)
O=C(C1CCCCC1)N1CCC2CC1c1cc(Cl)ccc12 (stereo not drawn)	none (no result: Calb FLC, procasp7 counter, HIF act, procasp3 activ)
Cc1cc(Nc2cccc(Cl)c2Cl)n2ncnc2n1	Calb FLC 116.1 (no result: procasp7 counter, procasp3 activ)
COc1ccc(NC(=O)Nc2nnc([C@H]3C[C@H](O)[C@@H](CO)O3)s2)cc1	none (no result: Calb FLC, procasp7 counter, HIF act, procasp3 activ)
O=C(NC(=S)Nc1ccccc1F)C1CCCCC1	none
COc1cccc(/C=N/Nc2nc(Nc3ccc([N+](=O)[O-])cc3)nc(N3CCCC3)n2)c1O	Calb FLC 72
O=C(COc1ccc2ccc(=O)oc2c1)Nc1ccc(N2CCCCC2)cc1	Neddyl block 61 (not shown: Calb FLC, HIF act)
O=C(N/N=C/c1cnc(N2CCOCC2)s1)c1ccccc1	none
CCCCOc1cccc(C(=O)NNC(=S)NC2CCCCC2)c1	Calb FLC 105
O=C(/C=C/c1ccco1)N1CCc2ccccc21	none
COc1cccc(N=c2oc3ccccc3cc2-c2nc3ccccc3[nH]2)c1	Neddyl block 42
Cc1cccc(-c2nsc(SCC(=O)c3ccc(Cl)cc3)n2)c1	HIF act 227.9
COc1cccc(/C=N/Nc2ccc([N+](=O)[O-])cn2)c1O	Calb FLC 97, HIF act 50
O=C(N/N=C/c1cc(Br)c(Br)o1)c1ccc2c(c1)OCCO2	Calb FLC 85
Cc1ccc(C)c(/C=C/C(=O)c2ccccc(=O)c2O)c1	Calb FLC 98.2
CCn1c(=O)c(C(=O)Nc2ncccc2C)c(O)c2ccccc21	Calb FLC 96
CC1(c2nnnn2-c2ccc3c(c2)OCCO3)CCC(=O)N1CCc1ccc(O)cc1 (stereo not drawn)	none (no result: FXN GAA850 act, Calb FLC, procasp7 counter, HIF act, procasp3 activ)
COc1ccc(C(C(=O)NCc2ccccc2)N(C(=O)c2snc(C(N)=O)c2N)c2ccccc2OC)cc1OC (stereo not drawn)	Neddyl block 53
CC(C)CNC(=S)N(CCN(C)C)Cc1cc2cc3c(cc2[nH]c1=O)OCO3	none
CC12CCC(C(=O)NNc3ccc([N+](=O)[O-])cc3)(CC1=O)C2(C)C (stereo not drawn)	Calb FLC 121
O=C(O)c1ccc(N/N=C/c2cc3cc4c(cc3nc2Cl)OCCO4)cc1	Neddyl block 37
CCc1cc2c(SCC(=O)N3CCN(C(=O)c4cccs4)CC3)ncnc2s1	none (no result: Calb FLC, procasp7 counter, HIF act, procasp3 activ)
CN(C(=O)c1cccc(NC(=O)Cc2ccc(NC(=O)C3CCN(C(=O)CCc4ccccc4)CC3)cc2)c1)C1CCCCC1	none (no result: Calb FLC, procasp7 counter, HIF act, procasp3 activ)
O=C(NNc1ccc(Cl)cc1)c1sccc1Cl	Calb FLC 105
NC(=O)C1CCN(c2nc3ccccc3nc2NS(=O)(=O)c2ccc(Br)cc2)CC1	none (no result: Calb FLC, HIF act)
COc1ccccc1OCC(=O)N/N=C/c1cccc2cccnc12	none
O=[N+]([O-])c1cc(/C=N/Nc2nc3ccccc3[nH]2)c(O)cc1O	Calb FLC 88 (no result: FXN GAA850 act, Neddyl block)
O=C(N/N=C/c1ccccc1O)c1ccc2c(c1)OCO2	HIF act 9.7
Cc1noc(C)c1COC(=O)C1CC(O)CN1S(=O)(=O)c1ccc(Cl)cc1 (stereo not drawn)	HIF act 61
COc1ccccc1OCC(=O)N/N=C/c1c(O)ccc2ccccc12	HIF act 18
Nc1nc(Nc2ccccc2)nc(NCc2ccco2)c1[N+](=O)[O-]	none
CC(Oc1ccc2c3c(c(=O)oc2c1)CCCC3)C(=O)NCc1cccnc1 (stereo not drawn)	none (not shown: Neddyl block)
c1ccc2c(c1)ncn2-c1cncnc1	none (no result: FXN GAA850 act, Calb FLC, procasp7 counter, HIF act, procasp3 activ)
O=C(COC(=O)C1CCC1)Nc1ncc(Cl)cc1Cl	none
CC(C(=O)NCC1CCCO1)N(C(=O)c1snc(C(N)=O)c1N)c1cccc(F)c1 (stereo not drawn)	Neddyl block 52
CCOc1ccccc1NC(=O)CCNC(=O)C1CCN(S(=O)(=O)c2ccccc2)CC1	none (no result: Calb FLC, procasp7 counter, HIF act, procasp3 activ)
CCOc1ccccc1N1CCN(C(=S)NC(=O)C23CC4CC(CC(C4)C2)C3)CC1	HIF act 404
Oc1ccc(/C=N/Nc2ncnc3nc[nH]c23)cc1	none
CCNC(=S)N(CCN(C)C)Cc1cc2cc3c(cc2[nH]c1=O)OCO3	Neddyl block 53.4
CCc1cc2c(=O)[nH]c(N3CCCC3)nc2s1	none
Cc1cccc(NC(=O)CCC(=O)N/N=C/c2ccco2)c1	none
NCc1csc(Nc2ccc(C(=O)c3ccccc3)cc2)n1	none (no result: Calb FLC, procasp7 counter, HIF act, procasp3 activ)
Cc1ccc(NC(=O)C2CCN(S(=O)(=O)c3cccnc3)CC2)cc1C	none
CCn1c(=O)c(C(=O)NCc2cccnc2)c(O)c2ccccc21	Calb FLC 94
Cn1c2c(c(=O)n(C)c1=O)C(C(F)(F)F)(C(F)(F)F)N=C(c1ccc(Cl)cc1)N2	Calb FLC 84.1
NC(=O)CC1(c2ccccc2)CCCCC1	none (no result: Calb FLC, procasp7 counter, HIF act, procasp3 activ)
COc1ccc(C(=O)NCCNc2nc3c(C)cccc3cc2C#N)cc1OC	Neddyl block 39.2
CCOC(=O)c1c(C)oc2ccc(NS(=O)(=O)c3cccs3)cc12	none
C=C(C)c1cccc(C(C)(C)NC(=O)Nc2ccc(C(N)=O)cc2)c1	Calb FLC 83
Cc1cc(C)nc(NC(=O)c2cc(-c3ccc4c(c3)OCO4)nc3ccccc23)c1	Neddyl block 53 (not shown: Calb FLC)
O=C(CN1CCCC1)N/N=C/c1c(O)ccc2ccccc12	Calb FLC inconclusive, HIF act 28
COc1cc(NC(=O)N[C@@H](Cc2c[nH]c3ccccc23)C(=O)O)c(C(=O)O)cc1OC	Neddyl block 45.5 (not shown: procasp7 counter, procasp3 activ)
Cc1ccc(-c2nnc(NC(=O)c3ccc([N+](=O)[O-])o3)o2)c(C)c1	Calb FLC 84.8
CS(=O)(=O)NN1C(=O)c2ccccc2NC1c1cccc2cccnc12 (stereo not drawn)	Calb FLC 80
Cc1cc(Br)cc(/C=N/NC(=O)c2ccc3c(c2)OCO3)c1O	HIF act 13
O=C(c1ccccc1)c1ccc2nc(-c3ccc(NC(=O)c4ccccc4Br)cc3)[nH]c2c1	Calb FLC 76
CCN(CC)c1ccc(/C=C/c2cccc[n+]2C)c(OC)c1	Calb FLC 78

High-throughput results from PubChem BioAssay.
